Data set [1] concerns the target T1, Beta-3 adrenergic receptor (Homo sapiens, UniProt P13945). Nature of the data set: Agonist activity at human beta-3 adrenergic receptor expressed in CHO cells assessed as increase in cAMP level after 30 mins by LANCE TR-FRET assay. It is filed as functional, cell-based. (In general: Changes in cAMP serve as a functional read-out for many G protein-coupled receptors.)
Target sequence in this assay (P13945 whole entry): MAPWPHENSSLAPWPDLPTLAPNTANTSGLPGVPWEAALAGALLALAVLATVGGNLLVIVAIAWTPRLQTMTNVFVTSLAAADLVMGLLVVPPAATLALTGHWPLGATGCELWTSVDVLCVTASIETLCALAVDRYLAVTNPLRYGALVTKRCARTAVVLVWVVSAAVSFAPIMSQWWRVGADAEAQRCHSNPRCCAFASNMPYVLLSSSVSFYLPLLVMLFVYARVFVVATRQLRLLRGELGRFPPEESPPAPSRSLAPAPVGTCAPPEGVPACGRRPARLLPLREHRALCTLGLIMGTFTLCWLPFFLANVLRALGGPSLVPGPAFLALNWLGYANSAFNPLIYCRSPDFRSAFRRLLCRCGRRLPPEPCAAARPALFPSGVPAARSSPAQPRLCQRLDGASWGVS

Data set [2] has as its target T1, Beta-3 adrenergic receptor. Nature of the data set: Agonist activity at human beta-3 adrenergic receptor expressed in CHO cells assessed as increase in cAMP level after 30 mins by LANCE TR-FRET assay relative to R-(-)-isoproterenol. Format: functional, cell-based. Put shortly: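 Efficacy: the fitted maximal value of each test compound's concentration–response curve, expressed as a percent of the maximal response to R-(−)-isoproterenol.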
Target sequence in this assay (P13945 whole entry, looked up): as the sequence (P13945 whole entry) above

Data set [3] deals with Beta-1 adrenergic receptor (Homo sapiens, UniProt P08588). Kind of data set: Displacement of [125I]CYP from human beta-1 adrenergic receptor expressed in CHO cell membrane after 1 hr by scintillation counting method. It is filed as cell membranes. In general terms: Loss of bound radioactivity is the signal in a displacement assay; it reports binding, not function.
Beta-1 adrenergic receptor, sequence (P08588 whole entry): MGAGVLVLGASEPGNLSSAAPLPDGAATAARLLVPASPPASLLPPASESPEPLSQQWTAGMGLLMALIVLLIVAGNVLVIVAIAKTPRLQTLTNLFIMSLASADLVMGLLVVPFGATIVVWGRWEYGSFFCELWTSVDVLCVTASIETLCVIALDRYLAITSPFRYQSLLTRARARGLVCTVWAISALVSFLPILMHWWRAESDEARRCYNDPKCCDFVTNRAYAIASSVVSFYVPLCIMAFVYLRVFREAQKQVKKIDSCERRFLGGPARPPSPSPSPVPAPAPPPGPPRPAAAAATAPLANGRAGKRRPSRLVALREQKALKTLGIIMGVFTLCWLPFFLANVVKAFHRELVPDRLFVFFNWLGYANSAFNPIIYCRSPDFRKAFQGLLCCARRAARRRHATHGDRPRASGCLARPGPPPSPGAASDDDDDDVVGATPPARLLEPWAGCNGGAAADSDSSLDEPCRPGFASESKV
The target of data set [4] is Beta-2 adrenergic receptor (Homo sapiens, UniProt P07550). Kind of data set: Displacement of [125I]CYP from human beta-2 adrenergic receptor expressed in CHO cell membrane after 1 hr by scintillation counting method. It is filed as cell membranes.
Beta-2 adrenergic receptor, sequence (P07550 whole entry): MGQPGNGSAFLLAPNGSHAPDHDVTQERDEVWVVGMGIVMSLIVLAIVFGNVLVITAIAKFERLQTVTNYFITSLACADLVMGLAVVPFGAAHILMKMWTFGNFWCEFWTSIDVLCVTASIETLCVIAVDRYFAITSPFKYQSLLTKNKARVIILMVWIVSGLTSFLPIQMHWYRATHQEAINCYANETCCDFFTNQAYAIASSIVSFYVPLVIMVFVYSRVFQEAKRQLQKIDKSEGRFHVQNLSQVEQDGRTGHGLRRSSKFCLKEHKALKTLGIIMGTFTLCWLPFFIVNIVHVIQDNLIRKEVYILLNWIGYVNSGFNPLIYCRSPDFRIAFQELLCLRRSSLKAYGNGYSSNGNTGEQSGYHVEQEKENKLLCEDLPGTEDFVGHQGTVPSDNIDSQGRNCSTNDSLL
Data set [5] is described as follows: Plasma clearance in rat at 1 mg/kg, iv or 2 mg/kg, po. It is filed as ADME, organism-based.
Data set [6] in a line: Volume of distribution in rat at 1 mg/kg, iv or 2 mg/kg, po. The conditions noted are these: in vivo. It is filed as ADME, organism-based.
A short description of data set [7]: Half life in rat at 1 mg/kg, iv or 2 mg/kg, po. The conditions noted are these: in vivo. Format: ADME, organism-based.
In another data set the test system is Rattus norvegicus. Kind of data set: Dose normalized AUC in rat at 2 mg/kg, po. It is filed as ADME, organism-based. The conditions noted are these: in vivo.
A short description of data set [8]: Oral bioavailability in rat at 2 mg/kg. The conditions noted are these: in vivo. It is filed as ADME, organism-based.
Data set [9] in a line: Stability in human liver microsomes assessed as residual compound after 45 mins. It is filed as ADME. The conditions noted are these: read-out: Stability. In general terms: Microsomes from liver hold many membrane-bound enzymes, among them those of drug oxidation.
The nature of data set [10]: Stability in dog liver microsomes assessed as residual compound after 45 mins. It is filed as ADME, Canis lupus familiaris. The conditions noted are these: read-out: Stability.
The nature of data set [11]: Stability in rat liver microsomes assessed as residual compound after 45 mins. It is filed as ADME. The conditions noted are these: read-out: Stability.
The nature of data set [12]: Stability in rhesus monkey liver microsomes assessed as residual compound after 45 mins. It is filed as ADME, Macaca mulatta. The conditions noted are these: read-out: Stability.
Data set [13] is described as follows: Stability in human hepatocytes assessed as residual compound after 60 mins. The conditions noted are these: read-out: Stability. It is filed as ADME, cell-based, Hepatocyte.
Data set [14] can be described thus: Stability in dog hepatocytes assessed as residual compound after 60 mins. The conditions noted are these: read-out: Stability. Format: ADME, cell-based, Canis lupus familiaris, Hepatocyte.
Data set [15] in a line: Stability in rat hepatocytes assessed as residual compound after 60 mins. It is filed as ADME, cell-based, Hepatocyte. The conditions noted are these: read-out: Stability.
Data set [16] has as its target Voltage-gated inwardly rectifying potassium channel KCNH2 (Homo sapiens, UniProt Q12809). Nature of the data set: Inhibition of human ERG by IKr binding assay.
A short description of data set [17]: Plasma clearance in dog at 0.5 mg/kg, iv or 2 mg/kg, po. Format: ADME, organism-based, Canis lupus familiaris.
The nature of data set [18]: Volume of distribution in dog at 0.5 mg/kg, iv or 2 mg/kg, po. The conditions noted are these: in vivo. It is filed as ADME, organism-based, Canis lupus familiaris.
Data set [19] in a line: Half life in dog at 0.5 mg/kg, iv or 2 mg/kg, po. It is filed as ADME, organism-based, Canis lupus familiaris. The conditions noted are these: in vivo.
Another data set has as its system Canis familiaris. Kind of data set: Dose normalized AUC in dog at 2 mg/kg, po. Format: ADME, organism-based, Canis lupus familiaris. The conditions noted are these: in vivo.
A short description of data set [20]: Oral bioavailability in dog at 2 mg/kg. It is filed as ADME, organism-based, Canis lupus familiaris. The conditions noted are these: in vivo.
A further data set has as its system Rhesus monkey. Kind of data set: Dose normalized AUC in po dosed rhesus monkey. Format: ADME, organism-based, Macaca mulatta. The conditions noted are these: in vivo.
Data set [21] in a line: Plasma clearance in rhesus monkey. It is filed as ADME, organism-based, Macaca mulatta.
Data set [22] in a line: Volume of distribution in rhesus monkey. It is filed as ADME, organism-based, Macaca mulatta. The conditions noted are these: in vivo.
Data set [23] can be described thus: Half life in rhesus monkey. It is filed as ADME, organism-based, Macaca mulatta. The conditions noted are these: in vivo.
The nature of data set [24]: Oral bioavailability rhesus monkey. It is filed as ADME, organism-based, Macaca mulatta. The conditions noted are these: in vivo.

The term EC50 denotes the concentration that produces a half-maximal response. What is called IC50 is the concentration that inhibits the measured activity by half. A word on the half-life: it is how long it takes for the measured level to halve. Usually bioavailability stands for the share of a dose that reaches the circulation, judged against a reference dose that is usually intravenous.

Structures are written as SMILES.

Voltage-gated inwardly rectifying potassium channel KCNH2, sequence (Q12809 whole entry): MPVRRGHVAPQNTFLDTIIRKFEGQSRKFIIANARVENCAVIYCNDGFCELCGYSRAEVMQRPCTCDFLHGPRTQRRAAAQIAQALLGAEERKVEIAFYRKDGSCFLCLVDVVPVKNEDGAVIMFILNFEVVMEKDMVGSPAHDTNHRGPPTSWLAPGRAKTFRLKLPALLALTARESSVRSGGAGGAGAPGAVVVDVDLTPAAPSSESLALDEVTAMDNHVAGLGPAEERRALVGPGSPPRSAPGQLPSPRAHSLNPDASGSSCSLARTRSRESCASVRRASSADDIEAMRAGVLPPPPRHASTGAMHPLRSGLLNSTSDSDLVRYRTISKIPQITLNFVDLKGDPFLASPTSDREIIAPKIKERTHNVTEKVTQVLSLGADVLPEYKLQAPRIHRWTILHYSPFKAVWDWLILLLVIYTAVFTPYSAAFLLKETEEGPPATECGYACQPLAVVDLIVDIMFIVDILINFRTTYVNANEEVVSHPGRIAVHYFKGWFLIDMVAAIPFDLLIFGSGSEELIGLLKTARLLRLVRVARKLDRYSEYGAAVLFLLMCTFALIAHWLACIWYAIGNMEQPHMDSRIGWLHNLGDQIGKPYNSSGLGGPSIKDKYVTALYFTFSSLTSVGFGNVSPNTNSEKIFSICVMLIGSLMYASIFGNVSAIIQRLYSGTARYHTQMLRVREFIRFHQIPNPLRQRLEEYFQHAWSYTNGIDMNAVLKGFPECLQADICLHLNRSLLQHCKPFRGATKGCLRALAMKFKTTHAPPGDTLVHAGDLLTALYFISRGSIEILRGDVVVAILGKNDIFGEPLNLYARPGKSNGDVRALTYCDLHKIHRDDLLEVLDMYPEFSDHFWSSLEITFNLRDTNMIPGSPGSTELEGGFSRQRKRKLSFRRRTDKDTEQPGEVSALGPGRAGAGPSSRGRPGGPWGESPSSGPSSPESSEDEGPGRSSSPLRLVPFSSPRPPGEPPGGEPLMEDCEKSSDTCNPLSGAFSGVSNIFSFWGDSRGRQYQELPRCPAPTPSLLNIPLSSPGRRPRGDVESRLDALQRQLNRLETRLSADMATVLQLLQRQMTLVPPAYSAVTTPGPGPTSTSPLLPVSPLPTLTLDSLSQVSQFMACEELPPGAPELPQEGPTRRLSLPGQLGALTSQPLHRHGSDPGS

Regarding `CCOC(=O)C1CCN(C(=O)c2ccc(C[C@@H]3CC[C@H]([C@H](O)c4ccccc4)N3)cc2)CC1`, the 50% effective concentration (EC50) in [1] is 0.063 µM. The %max in data set [2] was 95%. The IC50 was over 20 µM in data set [3] and 10.9 µM in data set [4].

`Nc1nc(CC(=O)Nc2ccc(C[C@@H]3CC[C@H]([C@H](O)c4ccccc4)N3)cc2)cs1`: the %max in data set [2] was determined as 99%.

`O=C(c1ccc(C[C@@H]2CC[C@H]([C@H](O)c3ccccc3)N2)cc1)N1C[C@@H]2[C@H](C1)[C@H]2c1nnco1`: the 50% effective concentration (EC50) in data set [1] stood at 0.0017 µM. The %max in data set [2] is 101%. Also, the 50% inhibitory concentration (IC50) in [3] is over 20 µM; in [4], over 20 µM; in [16], 55 µM. The same compound yielded a clearance in [5] of 62 mL/min/kg. The Vd in data set [6] amounted to 9 L/kg. In addition, the half-life in data set [7] was 1.4 h. Besides, in the data set on Rattus norvegicus, the AUC/dose came to 0.26 µM·h/mg/kg. The compound further had a bioavailability in data set [8] of 43%. In addition, the remaining at 0.75 h was 84% in data set [9], 73% in data set [10], 98% in [11] and 80% in data set [12]. In addition, the remaining at 1 h in data set [13], in [14] and in [15] was at least 85% throughout.

For the compound `CCOC(=O)[C@H]1[C@@H]2CN(C(=O)c3ccc(C[C@@H]4CC[C@H]([C@H](O)c5ccccc5)N4)cc3)C[C@@H]21`, the concentration giving a half-maximal response (EC50) in [1] was 0.00049 µM. For the same compound, in data set [2], the %max is 90%. The IC50 is over 20 µM in data set [3] and 13.4 µM in [4].

Turning to `CCOC(=O)[C@@H]1[C@@H]2CN(C(=O)c3ccc(C[C@@H]4CC[C@H]([C@H](O)c5ccccc5)N4)cc3)C[C@@H]21`, the 50% effective concentration (EC50) in data set [1] came out at 0.075 µM. Further, the %max in [2] was found to be 97%. The IC50 in [3] and in data set [4] was over 20 µM throughout.

As to `CC1(C)CC2(CCN(C(=O)c3ccc(C[C@@H]4CC[C@H]([C@H](O)c5ccccc5)N4)cc3)CC2)C(=O)O1`, the EC50 in data set [1] was 0.0019 µM. Moreover, in [2], the %max was determined as 85%. Moreover, the IC50 in [3] is over 20 µM; in data set [4], 11 µM; in [16], 31 µM. Further, the clearance in [5] was 86 mL/min/kg. Besides, the Vd in data set [6] is 9.5 L/kg. In addition, in data set [7], the half-life was 2 h. The same compound gave an AUC/dose in the data set with Rattus norvegicus of 0.16 µM·h/mg/kg. Further, the bioavailability in data set [8] came to 38%.

For `O=C(c1ccc(C[C@@H]2CC[C@H]([C@H](O)c3ccccc3)N2)cc1)N1CCC2(CCOC2=O)CC1`, the EC50 in data set [1] was 0.0033 µM. The %max in [2] was 89%. Besides, the results for the IC50 in data set [3], in data set [4] and in [16] were over 20 µM, 5.6 µM and 46 µM, respectively. Further, the clearance in [5] came to 56 mL/min/kg; in data set [17], 31 mL/min/kg. Moreover, the results for the Vd in [6] and in [18] were 7.2 L/kg and 7.4 L/kg, respectively. The half-life is 2.5 h in [7] and 3.2 h in data set [19]. The results for the AUC/dose in the data set on Rattus norvegicus and in the data set with Canis familiaris were 0.21 µM·h/mg/kg and 0.23 µM·h, respectively. The bioavailability in data set [8] came out at 31%; in [20], 17%. The remaining at 0.75 h amounted to 53% in [9], 78% in data set [10] and 56% in data set [11].

On to `O=C(Nc1ccc(C[C@@H]2CC[C@H]([C@H](O)c3cccnc3)N2)cc1)C1CCc2ccnn21` (some centres undefined), for which, in [1], the 50% effective concentration (EC50) was 0.0037 µM. In data set [2], the %max amounted to 84%.

As to `CCS(=O)(=O)C1CCN(C(=O)c2ccc(C[C@@H]3CC[C@H]([C@H](O)c4ccccc4)N3)cc2)CC1`, in data set [1], the EC50 turned out to be 0.0097 µM. Further, the %max in data set [2] was determined as 100%. Also, the IC50 is over 20 µM in data set [3], over 20 µM in data set [4] and over 60 µM in data set [16].

As to `Cn1nnc([C@H]2[C@@H]3CN(C(=O)c4ccc(C[C@@H]5CC[C@H]([C@H](O)c6ccccc6)N5)cc4)C[C@@H]32)n1`, in [1], the EC50 is 0.0054 µM. Further, in data set [2], the %max was 97%. Further, the values for the 50% inhibitory concentration (IC50) in data set [3], in data set [4] and in [16] were over 20 µM, over 20 µM and 17 µM, respectively. For the same compound, the clearance in [5] turned out to be 29 mL/min/kg; in [17], 19 mL/min/kg. Further, the Vd in data set [6] was found to be 6.5 L/kg; in data set [18] it was 5.5 L/kg. Besides, the values for the half-life in data set [7] and in data set [19] were 3.2 h and 3.7 h, respectively. Further, the AUC/dose in the data set with Rattus norvegicus stood at 0.73 µM·h/mg/kg; in the data set with Canis familiaris it was 0.99 µM·h. Besides, the bioavailability in data set [8] came to 56%; in [20], 51%.

As to `CCc1nnc([C@H]2[C@@H]3CN(C(=O)c4ccc(C[C@@H]5CC[C@H]([C@H](O)c6ccccc6)N5)cc4)C[C@@H]32)o1`, the AUC/dose was 0.06 µM·h in the data set with Rhesus monkey, 0.21 µM·h/mg/kg in the data set on Rattus norvegicus and 0.46 µM·h in the data set on Canis familiaris. In addition, the concentration giving a half-maximal response (EC50) in data set [1] stood at 0.0031 µM. Further, the %max in data set [2] turned out to be 97%. Besides, the IC50 in data set [3] and in [4] was over 20 µM each time. In addition, the values for the clearance in data set [5], in data set [17] and in data set [21] were 56 mL/min/kg, 36 mL/min/kg and 30 mL/min/kg, respectively. Moreover, the results for the Vd in data set [6], in data set [18] and in data set [22] were 9.3 L/kg, 9.2 L/kg and 5.2 L/kg, respectively. The half-life is 3 h in data set [7], 3.7 h in data set [19] and 2.4 h in data set [23]. The bioavailability in [8] amounted to 33%; in data set [20], 44%; in data set [24] it was 5%.

For `Nc1nc(CNC(=O)c2ccc(C[C@@H]3CC[C@H]([C@H](O)c4ccccc4)N3)cc2)cs1`, the EC50 in data set [1] was 0.024 µM. Further, the %max in data set [2] was found to be 84%. Besides, the results for the IC50 in [3], in data set [4] and in data set [16] were over 20 µM, 5.2 µM and over 30 µM, respectively.

Source of the values: ChEMBL document CHEMBL3745665, “Discovery of benzamides as potent human β3 adrenergic receptor agonists” (Bioorg Med Chem Lett, 2016).
